Results from ChEMBL document CHEMBL1127731, “Structure-activity study of neuropeptide FF: contribution of N-terminal regions to affinity and activity” (J Med Chem, 1994).
Where a SMILES comes first, the peptide text is derived from it. [ ]: non-standard residue; d: D form. NMeF = CN[C@@H](Cc1ccccc1)C(=O)O

Experiments:
[1] = target: Neuropeptide FF receptor 2 (Rattus norvegicus, UniProt Q9EQD2); assay: Binding affinity for NPPF receptor in rat spinal cord membranes using the radioligand [125I]-[Tyr1]NPFF; assay type: cell membranes, Membrane
Neuropeptide FF receptor 2, sequence (Q9EQD2 whole entry): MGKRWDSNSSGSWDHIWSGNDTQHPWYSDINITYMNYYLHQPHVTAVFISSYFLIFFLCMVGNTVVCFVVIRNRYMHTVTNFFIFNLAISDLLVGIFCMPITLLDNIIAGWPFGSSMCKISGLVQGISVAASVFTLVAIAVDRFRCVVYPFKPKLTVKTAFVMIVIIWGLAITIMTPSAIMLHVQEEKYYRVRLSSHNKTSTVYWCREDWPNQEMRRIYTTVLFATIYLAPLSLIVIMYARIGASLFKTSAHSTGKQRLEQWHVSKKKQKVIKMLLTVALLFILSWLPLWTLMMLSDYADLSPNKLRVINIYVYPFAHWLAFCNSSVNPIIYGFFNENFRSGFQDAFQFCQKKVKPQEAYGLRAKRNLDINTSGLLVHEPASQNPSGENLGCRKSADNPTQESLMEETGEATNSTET
Procedure, shortened: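 Displacement of [125I][Tyr1]NPFF (0.1 nM final) from rat spinal cord membranes, 30 min at 25 °C, in 50 mM Tris-HCl pH 7.4 with 120 mM NaCl, 0.5% BSA, 0.1 mM bestatin, 1 mM EDTA, 0.5 mM diisopropylfluorophosphate. Unlabeled peptides 5×10^-11–10^-6 M; nonspecific binding with 10^-6 M [Tyr1]NPFF. Stopped by ice-cold buffer and centrifugation; pellet gamma-counted. Ki via Cheng-Prusoff from IC50; three determinations.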

Mus musculus = species: Mus musculus; assay: Minimum effective dose able to significantly reverse morphine analgesia in male CDF1 mice by tail-flick test; assay type: functional
Procedure, shortened: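 Analog (0, 1, 2.2, 8.8 or 22 nmol) coinjected icv with 5.5 nmol morphine in 150 mM NaCl, 10 mice per group. Radiant-heat tail-flick read 15 min later, baseline 2-3 s, 6 s cutoff defined as 100% analgesia. Percent antinociception = (Tt−Tc)/(6−Tc)×100.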

Ki [1] [nM]	Compound	MED (Mus musculus) [nmol]
0.22	H-FLYQPQRF-NH2	–
0.2	CC(C)C[C@H](NC(=O)[C@@H](N)Cc1ccc(O)cc1)C(=O)N[C@@H](Cc1ccccc1)C(=O)N[C@@H](CCC(N)=O)C(=O)N1CCC[C@H]1C(=O)N[C@@H](CCC(N)=O)C(=O)N[C@@H](CCCN=C(N)N)C(=O)N[C@@H](Cc1ccccc1)C(N)=O	8.8
0.43	NC(=O)CC[C@H](NC(=O)[C@@H]1CCCN1C(=O)[C@H](CCC(N)=O)NC(=O)[C@@H](N)Cc1ccccc1)C(=O)N[C@@H](CCCN=C(N)N)C(=O)N[C@@H](Cc1ccccc1)C(N)=O	22
64	NC(=O)CC[C@H](NC(=O)[C@H]1CCCN1C(=O)[C@@H](N)CCC(N)=O)C(=O)N[C@@H](CCCN=C(N)N)C(=O)N[C@@H](Cc1ccccc1)C(N)=O	–
0.6	H-FLFQPGRF-NH2	–
–	CC(C)C[C@H](NC(=O)[C@@H](N)Cc1ccccc1)C(=O)N[C@@H](Cc1ccccc1)C(=O)N[C@@H](CCC(N)=O)C(=O)N1CCC[C@H]1C(=O)N[C@@H](CCC(N)=O)C(=O)N[C@@H](CCCN=C(N)N)C(=O)N[C@@H](Cc1ccccc1)C(N)=O	22
45	NC(=O)CC[C@H](NC(=O)[C@H]1CCCN1C(=O)[C@H](CCC(N)=O)NC(=O)[C@@H](N)Cc1ccccc1)C(=O)N[C@@H](CCCN=C(N)N)C(=O)N[C@@H](Cc1ccccc1)C(N)=O	–
0.2	CC(C)C[C@H](N)C(=O)N[C@@H](Cc1ccccc1)C(=O)N[C@@H](CCC(N)=O)C(=O)N1CCC[C@H]1C(=O)N[C@@H](CCC(N)=O)C(=O)N[C@@H](CCCN=C(N)N)C(=O)N[C@@H](Cc1ccccc1)C(N)=O	–
10	H-FLFGPQRF-NH2	–
1.2	H-FLFQGQRF-NH2	8.8
33	CC(C)C[C@H](N)C(=O)N[C@@H](Cc1ccccc1)C(=O)N[C@@H](CCC(N)=O)C(=O)N1CCC[C@@H]1C(=O)N[C@@H](CCC(N)=O)C(=O)N[C@@H](CCCNC(=N)N)C(=O)N[C@@H](Cc1ccccc1)C(N)=O	–
30	CC(C)C[C@H](NC(=O)[C@@H](N)Cc1ccc(O)cc1)C(=O)N[C@@H](Cc1ccccc1)C(=O)N[C@@H](CCC(N)=O)C(=O)N1CCC[C@@H]1C(=O)N[C@@H](CCC(N)=O)C(=O)N[C@@H](CCCN=C(N)N)C(=O)N[C@@H](Cc1ccccc1)C(N)=O	–
1	CC(C)C[C@@H](NC(=O)[C@H](N)Cc1ccc(O)cc1)C(=O)N[C@H](Cc1ccccc1)C(=O)N[C@@H](CCC(N)=O)C(=O)N1CCC[C@H]1C(=O)N[C@@H](CCC(N)=O)C(=O)N[C@@H](CCCNC(=N)N)C(=O)N[C@@H](Cc1ccccc1)C(N)=O	–
0.16	CC(C)C[C@H](NC(=O)[C@H](N)Cc1ccc(O)cc1)C(=O)N(C)[C@@H](Cc1ccccc1)C(=O)N[C@@H](CCC(N)=O)C(=O)N1CCC[C@H]1C(=O)N[C@@H](CCC(N)=O)C(=O)N[C@@H](CCCN=C(N)N)C(=O)N[C@@H](Cc1ccccc1)C(N)=O (H-[dY]L[NMeF]QPQRF-NH2)	8.8
0.5	CC(C)C[C@@H](NC(=O)[C@H](N)Cc1ccc(O)cc1)C(=O)N[C@@H](Cc1ccccc1)C(=O)N[C@@H](CCC(N)=O)C(=O)N1CCC[C@H]1C(=O)N[C@@H](CCC(N)=O)C(=O)N[C@@H](CCCN=C(N)N)C(=O)N[C@@H](Cc1ccccc1)C(N)=O	–
0.19	CC(C)C[C@@H](NC(=O)[C@H](N)Cc1ccc(O)cc1)C(=O)N(C)[C@@H](Cc1ccccc1)C(=O)N[C@@H](CCC(N)=O)C(=O)N1CCC[C@H]1C(=O)N[C@@H](CCC(N)=O)C(=O)N[C@@H](CCCNC(=N)N)C(=O)N[C@@H](Cc1ccccc1)C(N)=O (H-[dY][dL][NMeF]QPQRF-NH2)	–
94	NC(=O)CC[C@H](NC(=O)[C@H]1CCCN1)C(=O)N[C@@H](CCCN=C(N)N)C(=O)N[C@@H](Cc1ccccc1)C(N)=O	–
300	N=C(N)NCCC[C@H](NC(=O)[C@@H](N)CCC(N)=O)C(=O)N[C@@H](Cc1ccccc1)C(N)=O (H-Gln-Arg-Phe-NH2)	–
20.9	NC(=O)CC[C@H](NC(=O)[C@@H]1CCCN1C(=O)[C@@H](N)CCC(N)=O)C(=O)N[C@@H](CCCN=C(N)N)C(=O)N[C@@H](Cc1ccccc1)C(N)=O	> 22
